In ChEMBL document CHEMBL1154329, “Structure and cytotoxicity of arnamial and related fungal sesquiterpene aryl esters” (J Nat Prod, 2009):
The source made the active and inactive calls. The calls are words filed in the database; no cut-off is given here. Starred links: 1 amine or outer side, 2 acyl side, 3 side chain; linkers in the order of their positions; H or OH if unused. Positions of bridges follow the written chain, without caps; N, C: chain ends. Non-standard residues stand in square brackets, D forms with d. Residues, ends and D or L forms follow the SMILES beside them. Chains are numbered I, II in the order given. Actinocin(1to9) = Cc1c2oc3c(C)ccc(C(=O)[*:2])c3nc-2c(C(=O)[*:1])c(N)c1=O; NMeV = CN[C@H](C(=O)O)C(C)C; Sar = CNCC(=O)O

Assays:
HCT-116 [1] = test: Cytotoxicity against human HCT116 cells at <=100 uM after 48 hrs by MTT assay; format: functional, cell-based
Summary of the method: (§1)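 All four lines kept in RPMI 1640 with 10% FBS, 1% GlutaMAX, penicillin/streptomycin. Cells seeded at (2.5-5.0) × 10^4 per well and held overnight at 37 °C. Compounds added as 2-fold DMSO dilutions, top final concentration 100 µM, 0.5% DMSO final. Triplicates, 48 h, 37 °C, 5% CO2. MTT 1 mg/mL added for 3 h. IC50 is the mean of three replicate experiments.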

MCF7 [2] = test: Cytotoxicity against human MCF7 cells at <=100 uM after 48 hrs by MTT assay; format: functional, cell-based; summary of the method: as §1
Jurkat [3] = test: Cytotoxicity against human Jurkat T cells at <=100 uM after 48 hrs by MTT assay; format: functional, cell-based; summary of the method: as §1
CCRF-CEM [4] = test: Cytotoxicity against human CCRF-CEM cells at <=100 uM after 48 hrs by MTT assay; format: functional, cell-based; summary of the method: as §1
Jurkat [5] = test: Cytotoxicity against human Jurkat T cells after 48 hrs by MTT assay; format: functional, cell-based; summary of the method: as §1
HCT-116 [6] = test: Cytotoxicity against human HCT116 cells after 48 hrs by MTT assay; format: functional, cell-based; settings: HCT-116, 48 h; summary of the method: as §1
MCF7 [7] = test: Cytotoxicity against human MCF7 cells after 48 hrs by MTT assay; format: functional, cell-based; settings: MCF7, 48 h; summary of the method: as §1
CCRF-CEM [8] = test: Cytotoxicity against human CCRF-CEM cells after 48 hrs by MTT assay; format: functional, cell-based; summary of the method: as §1
Jurkat [9] = test: Induction of apoptosis in human Jurkat T cells assessed as activation of caspase3 at 10 uM after 6 hrs relative to control; format: functional
Summary of the method: (§2)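 Jurkat T cells at 1 × 10^6 cells/mL treated for 6 h, then centrifuged at 4 °C, washed and homogenized. Caspase-3 activity read with DEVD-AMC substrate at 200 nM. Rate of fluorescence increase normalized to Bradford protein, expressed as fold over untreated cells. Three independent experiments.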

Jurkat [10] = test: Induction of apoptosis in human Jurkat T cells assessed as increase in DNA fragmentation at 10 uM after 6 hrs by ELISA relative to control; format: functional
Summary of the method: (§3)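 Jurkat T cells at 1 × 10^6 cells/mL exposed for 6 h. DNA fragmentation measured as histone-DNA complexes by histone ELISA and expressed as fold increase over untreated cells.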

Jurkat [11] = test: Induction of apoptosis in human Jurkat T cells assessed as activation of caspase3 at 0.3 uM after 6 hrs relative to control; format: functional; summary of the method: as §2
Jurkat [12] = test: Induction of apoptosis in human Jurkat T cells assessed as increase in DNA fragmentation at 0.33 uM after 6 hrs by ELISA relative to control; format: functional; summary of the method: as §3

Row | Structure (SMILES) | Activity (HCT-116 [1]) | Activity (MCF7 [2]) | Activity (Jurkat [3]) | Activity (CCRF-CEM [4]) | IC50 (Jurkat [5]) | IC50 (HCT-116 [6]) | IC50 (MCF7 [7]) | IC50 (CCRF-CEM [8]) | other results
1 | Cc1cc(O)cc(O)c1C(=O)O[C@@H]1C[C@]2(C)[C@H]3[C@@H](O)C(C)(C)C[C@@]3(O)C=C(CO)[C@]12O | inactive | inactive | inactive | inactive |  |  |  |  | 
2 | Cc1cc(O)cc(O)c1C(=O)O[C@@H]1C[C@]2(C)[C@@H]3[C@H](C=C(C=O)[C@]12O)CC(C)(C)[C@@H]3O |  |  |  |  | 86.2 µM | > 100 µM | > 100 µM | 63.2 µM | 
3 | COc1cc(O)c(C(=O)O[C@@H]2C[C@]3(C)[C@H]4[C@@H](O)C(C)(C)C[C@@]4(O)C=C(CO)[C@]23O)c(C)c1Cl [MELLEOLIDE D] |  |  |  |  | > 100 µM | > 100 µM | > 100 µM | 61.7 µM | 
4 | COc1cc(O)c(C(=O)O[C@@H]2C[C@@]3(C)C2=C(C=O)[C@@H](O)[C@@H]2CC(C)(C)C[C@@H]23)c(C)c1Cl [ARNAMIAL] |  |  |  |  | 3.93 µM | 10.7 µM | 15.4 µM | 8.91 µM | fold change (FC) (Jurkat [9]): 18.1; fold change (FC) (Jurkat [10]): 4.5
5 | COc1cc(O)c(C(=O)O[C@@H]2C[C@]3(C)[C@H]4[C@@H](O)C(C)(C)C[C@@]4(O)C=C(C=O)[C@]23O)c(C)c1Cl [MELLEDONAL C] |  |  |  |  | 58.8 µM | > 100 µM | > 100 µM | 14.8 µM | 
6 | COc1cc(C)c(C(=O)O)c(O)c1 | inactive | inactive | inactive | inactive |  |  |  |  | 
7 | Cc1cc(O)cc(O)c1C(=O)O[C@@H]1C[C@]2(C)[C@H]3[C@@H](O)C(C)(C)C[C@@]3(O)C=C(C=O)[C@]12O | inactive | inactive | inactive | inactive |  |  |  |  | 
8 | COc1cc(C)c(C(=O)O[C@@H]2C[C@]3(C)[C@H]4[C@@H](O)C(C)(C)C[C@@]4(O)C=C(CO)[C@]23O)c(O)c1 | inactive | inactive | inactive | inactive |  |  |  |  | 
9 | Cc1c2oc3c(C)ccc(C(=O)N[C@@H]4C(=O)N[C@H](C(C)C)C(=O)N5CCC[C@H]5C(=O)N(C)CC(=O)N(C)[C@@H](C(C)C)C(=O)O[C@@H]4C)c3nc-2c(C(=O)N[C@@H]2C(=O)N[C@H](C(C)C)C(=O)N3CCC[C@H]3C(=O)N(C)CC(=O)N(C)[C@@H](C(C)C)C(=O)O[C@@H]2C)c(N)c1=O [DACTINOMYCIN] (I: T[dV]P[Sar][NMeV] / II: T[dV]P[Sar][NMeV]; ester I:1-I:C, II:1-II:C; linker I:N-II:N via Actinocin(1to9)) |  |  |  |  |  |  |  |  | fold change (FC) (Jurkat [11]): 5.7; fold change (FC) (Jurkat [12]): 4.3
10 | Cc1cc(O)cc(O)c1C(=O)O | inactive | inactive | inactive | inactive |  |  |  |  | 
